Several values for one entry are separate records, joined by “and”; a condition that tells them apart may be missing. Equal values may be shown once. Read-outs that look alike come from different tables or passages of the source.
Experiments:
Thr473Cys RT = Thr473Cys RT (Human immunodeficiency virus type 1 group M subtype B, UniProt P03366, T1072C); experiment: RNase H inhibition, Thr473Cys RT; format: biochemical, HIV-1; conditions: Thr473 replaced with cysteine
HIV-1 RNase H activity = experiment: Yonetani–Theorell analysis of RNase H inhibition; format: biochemical; conditions: NSC727447 0.25–16 μM, β-thujaplicinol 0.1–0.4 μM; substrate 250 nM, enzyme 4 nM
Procedure, shortened: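 FRET RNase H assay: 18-nt 3'-fluorescein RNA annealed to 5'-dabcyl DNA (250 nM), enzyme 4 nM. Test compound at 0, 0.25, 0.5, 1, 2, 4, 8, 16 μM, each at β-thujaplicinol 0, 0.1, 0.2, 0.4 μM. Substrate added to start; fluorescence followed for 60 min. Inverse rate (ΔRFU/min) fitted to the Yonetani–Theorell equation to obtain interaction term γ.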

[1] = molecular target: HIV-1 RT RNase H activity (wild type p66/p51) (Human immunodeficiency virus type 1, UniProt P03366); experiment: FRET-based RNase H assay, wild-type HIV-1 RT; format: biochemical
[2] = system: HIV-1 RT variant with Cys38 and Cys280 removed from p66 and p51; experiment: RNase H inhibition, RT variant lacking Cys38 and Cys280; format: biochemical; conditions: Cys38 and Cys280 removed from both subunits
HIV-1 RT Tyr501Az-Phe = HIV-1 RT Tyr501Az-Phe (Human immunodeficiency virus type 1, UniProt P03366, Y1100X); experiment: FRET-based RNase H assay, Tyr501Az-Phe RT; format: biochemical
[3] = molecular target: HIV-1 RT DNA polymerase activity (Human immunodeficiency virus type 1, UniProt P03366); experiment: DNA polymerase activity in the absence of pyrophosphorolysis; format: biochemical; conditions: 50 μM, data not shown
p66^501BpF/p51 RT = p66^501BpF/p51 RT (Human immunodeficiency virus type 1, UniProt P03366, Y1100X); experiment: FRET-based RNase H assay, Tyr501Bp-Phe RT; format: biochemical, HIV-1; conditions: for IC50: IC50, RNase H activity, Tyr501Bp-Phe RT
HIV-1 RT Tyr501Trp = HIV-1 RT Tyr501Trp (Human immunodeficiency virus type 1 group M subtype B, UniProt P03366, Y1100W); experiment: FRET-based RNase H assay, Tyr501Trp RT; format: biochemical
[4] = system: wild-type RT / RNA-DNA hybrid complex; experiment: Electrophoretic mobility shift analysis, wild-type RT on RNA/DNA hybrid; format: binding, HIV-1; conditions: 50 μM; gel-mobility shift
Procedure, shortened: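 Mobility-shift assay: RT 250 nM with RNA/DNA hybrid 50 nM (14 nt RNA–8 nt DNA chimera annealed to 22 nt DNA, mimicking tRNA primer removal) in 50 mM Tris/HCl pH 7.8, 50 mM NaCl. Test compound 0.6–50 μM. Complexes resolved by nondenaturing electrophoresis and detected by autoradiography.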

`NC(=O)c1c(N)sc2c1CCCCC2` [NSC727447, 2-amino-5,6,7,8-tetrahydro-4H-cyclohepta[b]thiophene-3-carboxamide] was tested, and the “sensitivity of mutant enzyme to inhibitor vs wild type” value (Thr473Cys RT) was “increased sensitivity”, the “mode of interaction with β-thujaplicinol (NSC18806), Yonetani–Theorell” value (HIV-1 RNase H activity) was “mutually exclusive inhibitors” and the IC50 [1] was 6.6 µM. The “sensitivity of mutant enzyme to inhibitor” value [2] was “retained sensitivity”, the IC50 (HIV-1 RT Tyr501Az-Phe) was 89.6 µM and the “fold decrease in inhibitor potency vs wild type” value (HIV-1 RT Tyr501Az-Phe; Tyr501Az-Phe RT vs wild type) was 14 fold. The “inhibition of DNA polymerase activity” value [3] was “insensitive to inhibition”, the IC50 (p66^501BpF/p51 RT) was 197 µM and 196 µM and the “fold resistance vs wild type” value (p66^501BpF/p51 RT; p66^501BpF/p51 RT vs wild type) was about 30 fold. For the same compound, the IC50 (HIV-1 RT Tyr501Trp) was 70.6 µM, the “fold decrease in inhibitor potency vs wild type” value (HIV-1 RT Tyr501Trp; Tyr501Trp RT vs wild type) was ~ 11 fold and the “effect on affinity of RT for RNA/DNA substrate” value [4] was “unaffected”.

`Cc1sc(NC(=O)c2ccco2)c(C(N)=O)c1C` [NSC727448, N-[3-(aminocarbonyl)-4,5-dimethyl-2-thienyl]-2-furancarboxamide] showed an IC50 [1] of about 5.5 µM and an IC50 (p66^501BpF/p51 RT) of about 220 µM.

Work on `CC(C)c1ccc(O)c(=O)c(O)c1` [β-thujaplicinol, reference compound] yielded an IC50 [1] of 0.25 ± 0.023 µM.

manicol [reference compound] was tested, and the IC50 ([1]; read-out: IC50, RNase H activity, wild-type RT, FRET substrate) was 0.6 ± 0.09 µM.

Source: article PMC2941776 (ACS chemical biology, 2008)
